Laboratory results from ChEMBL document CHEMBL1212935 (J Med Chem, 2010).
Activity calls are given as the source filed them. No cut-off for these calls is given here.

Key:
[1] = organism: Homo sapiens; assay: Selectivity ratio of Ki for human CB1 receptor to Ki for human CB2 receptor
[2] = biological target: Cannabinoid receptor 1 (Homo sapiens, UniProt P21554); assay: biochemical; type: cell-based, HEK293
[3] = biological target: T1, Cannabinoid receptor 2 (Homo sapiens, UniProt P34972); assay: Displacement of [3H]CP-55940 from human CB2 receptor expressed in HEK cells; type: cell-based, HEK293
T1 sequence (P34972 whole entry): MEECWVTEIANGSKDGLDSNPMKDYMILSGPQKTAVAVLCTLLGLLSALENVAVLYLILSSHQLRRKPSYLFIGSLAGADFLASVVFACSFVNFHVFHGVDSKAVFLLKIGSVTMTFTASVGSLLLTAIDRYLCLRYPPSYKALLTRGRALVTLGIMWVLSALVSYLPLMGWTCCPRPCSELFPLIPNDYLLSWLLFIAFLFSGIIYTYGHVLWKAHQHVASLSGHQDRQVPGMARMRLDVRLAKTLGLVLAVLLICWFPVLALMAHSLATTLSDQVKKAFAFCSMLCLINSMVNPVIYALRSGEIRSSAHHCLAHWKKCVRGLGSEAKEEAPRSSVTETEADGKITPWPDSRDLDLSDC

[4] = system: Mus musculus; assay: Antinociceptive activity in mouse hind paw assessed as inhibition of formalin-induced nociceptive behavior at 3 mg/kg, ip administered 15 mins prior to formalin challenge; type: functional, organism-based; parameters: dose 3 mg/kg
Summary of the method: (§1)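 Mice received ip compound in 20% DMSO in 0.9% NaCl, groups of 8-10, one treatment per animal. Formalin (1.25% in saline, 30 μL) was injected into the dorsal hind paw 15 min later. A blinded observer timed lifting, favoring, licking, shaking and flinching over 0-10 min (early phase) and 20-60 min (late phase). Mean ± SEM; ANOVA with Dunnett's test.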

[5] = system: Mus musculus; assay: Antinociceptive activity in mouse hind paw assessed as inhibition of formalin-induced nociceptive behavior at 1 to 3 mg/kg, ip administered 15 mins prior to formalin challenge; type: functional, organism-based; summary of the method: as §1
[6] = biological target: T1, Cannabinoid receptor 2; assay: Antagonist activity at human CB2 receptor expressed in CHO cells assessed as inhibition of forskolin-stimulated cAMP level up to 20 uM by [35S]GTPgammaS binding assay; type: functional, cell-based
Summary of the method: (§2)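 CHO cells stably carrying human CB2 (DMEM/F12 with 10% FBS and G418 400 μg/mL, 37 °C, 5% CO2); membranes scraped and pelleted. [35S]GTPγS 0.1 nM with GDP 30 μM, 50 μg membrane protein, in Tris/NaCl/BSA buffer with 5 mM MgCl2, 1 mM DTT and 1 mM EDTA; 60 min at 30 °C. Nonspecific binding with 30 μM GTPγS. Filtration, then scintillation counting.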

[7] = biological target: CYP3A4 (Homo sapiens, UniProt P08684); assay: Inhibition of CYP3A4 after 1 hr assessed as residual activity; type: ADME; settings: read-out: Activity
CYP3A4, sequence (P08684 whole entry): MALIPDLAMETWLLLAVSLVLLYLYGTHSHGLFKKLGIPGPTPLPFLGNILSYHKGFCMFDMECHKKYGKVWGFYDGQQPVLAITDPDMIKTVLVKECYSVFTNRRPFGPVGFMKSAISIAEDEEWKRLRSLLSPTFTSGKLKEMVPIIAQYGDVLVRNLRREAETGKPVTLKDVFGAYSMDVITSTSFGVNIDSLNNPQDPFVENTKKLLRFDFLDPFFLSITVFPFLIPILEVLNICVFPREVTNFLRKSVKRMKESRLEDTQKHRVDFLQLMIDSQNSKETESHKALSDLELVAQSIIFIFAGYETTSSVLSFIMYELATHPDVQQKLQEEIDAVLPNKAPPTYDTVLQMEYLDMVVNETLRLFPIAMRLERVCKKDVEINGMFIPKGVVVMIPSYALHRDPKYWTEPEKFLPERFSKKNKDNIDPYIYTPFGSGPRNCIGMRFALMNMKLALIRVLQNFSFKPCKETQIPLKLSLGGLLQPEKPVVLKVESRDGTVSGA

[8] = biological target: T1, Cannabinoid receptor 2; assay: Antagonist activity at human CB2 receptor expressed in CHO cells assessed as inhibition of forskolin-stimulated cAMP level at < 100 uM by [35S]GTPgammaS binding assay; type: functional, cell-based
[9] = biological target: T1, Cannabinoid receptor 2; assay: Antagonist activity at human CB2 receptor expressed in CHO cells assessed as inhibition of forskolin-stimulated cAMP level by [35S]GTPgammaS binding assay; type: functional, cell-based; summary of the method: as §2
[10] = system: Mus musculus; assay: Antinociceptive activity in mouse hind paw assessed as inhibition of formalin-induced nociceptive behavior at 1 to 3 mg/kg, ip administered 15 mins prior to formalin challenge in presence of CB2 selective agonist JWH133; type: functional, organism-based; summary of the method: as §1
[11] = system: Mus musculus; assay: Antinociceptive activity in mouse hind paw assessed as inhibition of formalin-induced nociceptive behavior at 1 mg/kg, ip administered 15 mins prior to formalin challenge; type: functional, organism-based; parameters: dose 1 mg/kg; summary of the method: as §1

Cannabinoid receptor 1, sequence (P21554 whole entry): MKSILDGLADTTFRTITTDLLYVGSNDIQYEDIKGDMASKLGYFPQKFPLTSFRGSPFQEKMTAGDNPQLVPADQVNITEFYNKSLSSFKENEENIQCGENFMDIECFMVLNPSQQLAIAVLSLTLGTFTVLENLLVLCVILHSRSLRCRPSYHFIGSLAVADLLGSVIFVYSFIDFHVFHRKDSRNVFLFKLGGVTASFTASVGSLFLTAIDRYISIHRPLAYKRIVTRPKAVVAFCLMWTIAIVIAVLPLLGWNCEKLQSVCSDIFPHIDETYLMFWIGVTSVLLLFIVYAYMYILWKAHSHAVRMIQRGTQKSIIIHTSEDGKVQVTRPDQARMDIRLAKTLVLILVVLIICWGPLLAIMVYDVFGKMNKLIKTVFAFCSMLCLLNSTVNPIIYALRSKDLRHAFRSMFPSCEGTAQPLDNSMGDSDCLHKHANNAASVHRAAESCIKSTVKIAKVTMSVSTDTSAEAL

SMILES | Selectivity Index [1] | Ki [2] [nM] | Ki [3] [nM] | further results
CCCCCn1cc(C(=O)N[C@H]2C(C)(C)[C@H]3CC[C@]2(C)C3)c(=O)c2cc(-c3ccco3)ccc21 | 200 | 480 | 2.4 | 
CCCCCn1cc(C(=O)NC23CC4CC(CC(C4)C2)C3)c(=O)c2cc(-c3cnn(CC(C)C)c3)ccc21 | 5 | 246 | 51 | 
CCCCCn1cc(C(=O)NC23CC4CC(CC(C4)C2)C3)c(=O)c2cc(CCc3ccccc3)ccc21 | > 177 | > 10000 | 56.6 | Activity [4]: inactive
C#CCn1cc(C(=O)NC23CC4CC(CC(C4)C2)C3)c(=O)c2cc(Br)ccc21 | 64 | 3210 | 49.8 | 
CCCCCn1cc(C(=O)NC23CC4CC(CC(C4)C2)C3)c(=O)c2cc(-c3ccc(C#N)cc3)ccc21 | > 239 | > 10000 | 41.9 | Activity [5]: Active
CCCCCn1cc(C(=O)NC23CC4CC(CC(C4)C2)C3)c(=O)c2cc(/C=C/c3ccccc3)ccc21 | > 153 | > 10000 | 65.4 | 
CCCCCn1cc(C(=O)NN2CCCCC2)c(=O)c2cc(Br)ccc21 | 5 | 1900 | 400 | 
CCCCCn1cc(C(=O)NC23CC4CC(CC(C4)C2)C3)c(=O)c2cc(-c3ccco3)ccc21 | > 14300 | > 10000 | 0.7 | Activity [6]: inactive; Activity [5]: Active; activity at 1 h [7]: 4%; Emax [8]: 13.9%; Activity [9]: Active
CCCCCn1cc(C(=O)NC23CC4CC(CC(C4)C2)C3)c(=O)c2cc(-c3ccc(O)cc3)ccc21 | > 2380 | > 10000 | 4.2 | Activity [5]: Active; Activity [10]: inactive
CCCCCn1cc(C(=O)NC23CC4CC(CC(C4)C2)C3)c(=O)c2cc(S(=O)(=O)c3ccccc3)ccc21 | > 152 | > 10000 | 65.9 | 
CCCCCn1cc(C(=O)NC23CC4CC(CC(C4)C2)C3)c(=O)c2cc(I)ccc21 | 101 | 2080 | 20.6 | 
CCCCCn1cc(C(=O)NC23CC4CC(CC(C4)C2)C3)c(=O)c2cc(Cc3ccc(Cl)cc3Cl)ccc21 | > 3 | > 10000 | 3880 | 
CCCCCn1cc(C(=O)NC23CC4CC(CC(C4)C2)C3)c(=O)c2cc(/C=C/C(C)(C)C)ccc21 | > 140 | > 10000 | 71.6 | 
C=CCn1cc(C(=O)NC23CC4CC(CC(C4)C2)C3)c(=O)c2cc(-c3ccco3)ccc21 | > 169 | > 10000 | 59 | 
CCCCCn1cc(C(=O)NC23CC4CC(CC(C4)C2)C3)c(=O)c2cc(-c3c(C)noc3C)ccc21 | > 80 | > 10000 | 126 | 
CCCCCn1cc(C(=O)NC23CC4CC(CC(C4)C2)C3)c(=O)c2cc(C#Cc3ccccc3)ccc21 | > 29 | > 10000 | 343 | 
CCCCCn1cc(C(=O)NC23CC4CC(CC(C4)C2)C3)c(=O)c2cc(CC)ccc21 | 53 | 900 | 16.9 | 
CCCCCn1cc(C(=O)NC23CC4CC(CC(C4)C2)C3)c(=O)c2cc(-c3cccs3)ccc21 | > 4350 | > 10000 | 2.3 | 

SMILES | Selectivity Index [1] | Ki [2] [nM] | Ki [3] [nM] | further results
CCCCCn1cc(C(=O)NC23CC4CC(CC(C4)C2)C3)c(=O)c2cc(C3=CCCCC3)ccc21 | > 1200 | > 10000 | 8.3 | 
CCCCCn1cc(C(=O)NC23CC4CC(CC(C4)C2)C3)c(=O)c2cc(-n3cccc3)ccc21 | 42 | 29.7 | 0.7 | 
CCCCCn1cc(C(=O)NC23CC4CC(CC(C4)C2)C3)c(=O)c2cc([S+]([O-])c3ccccc3)ccc21 (centres undefined) | 6 | 460 | 73.2 | 
CCCCCn1cc(C(=O)NC23CC4CC(CC(C4)C2)C3)c(=O)c2cc(-c3ccc(Cl)s3)ccc21 | > 223 | > 10000 | 44.8 | 
CCCCCn1cc(C(=O)NC23CC4CC(CC(C4)C2)C3)c(=O)c2cc(-c3ccc(-c4ccccc4)cc3)ccc21 | > 55 | > 10000 | 181 | 
COc1ccc(C(=O)c2c(C)n(CCN3CCOCC3)c3cc(I)ccc23)cc1 |  |  |  | Activity [11]: inactive
CCCCCn1cc(C(=O)NC23CC4CC(CC(C4)C2)C3)c(=O)c2cc(-c3ccc4cc(OC)ccc4c3)ccc21 | 7 | 360 | 52.6 | 
CCCCCn1cc(C(=O)NC23CC4CC(CC(C4)C2)C3)c(=O)c2cc(C3CCCCC3)ccc21 | > 1370 | > 10000 | 7.3 | Activity [5]: inactive; Activity [10]: Active
CCCCCn1cc(C(=O)NC2CCCCC2)c(=O)c2cc(Br)ccc21 | 2 | 1700 | 900 | 
CCCCCn1cc(C(=O)N[C@H]2C(C)(C)[C@H]3CC[C@]2(C)C3)c(=O)c2cc(Br)ccc21 | 0.6 | 2.8 | 5 | 
CCCCCn1cc(C(=O)NC23CC4CC(CC(C4)C2)C3)c(=O)c2cc(-c3ccc(F)cc3F)ccc21 | > 625 | > 10000 | 16 | 
C=CCCn1cc(C(=O)NC23CC4CC(CC(C4)C2)C3)c(=O)c2cc(-c3ccco3)ccc21 | > 2270 | > 10000 | 4.4 | 
CCCCCn1cc(C(=O)NC23CC4CC(CC(C4)C2)C3)c(=O)c2cc(-n3ccnc3)ccc21 | > 1250 | > 10000 | 8 | 
CCCCCn1cc(C(=O)NC23CC4CC(CC(C4)C2)C3)c(=O)c2cc(-c3ccc(OC)nc3)ccc21 | > 169 | > 10000 | 59.3 | 
CCCCCn1cc(C(=O)NC23CC4CC(CC(C4)C2)C3)c(=O)c2cc(-c3cc(C)c(OC)c(C)c3)ccc21 | 24 | 510 | 21.5 | 
CCCCCn1cc(C(=O)NC23CC4CC(CC(C4)C2)C3)c(=O)c2cc(-c3ccc(Cl)cc3)ccc21 | > 909 | > 10000 | 11 | 
C#Cc1ccc2c(c1)c(=O)c(C(=O)NC13CC4CC(CC(C4)C1)C3)cn2CCCCC | > 1140 | > 10000 | 8.8 | 
